Measurements as given in ChEMBL document CHEMBL1629579, “Correlating echinocandin MIC and kinetic inhibition of fks1 mutant glucan synthases for Candida albicans: implications for interpretive breakpoints” (Antimicrob Agents Chemother, 2009).
Values after ≈ are worked out from the molar mass of the structure shown. Numbered stars: 1 amine (or outer) side, 2 acyl side, 3 side chain; on linkers, the order of the positions; unused ones are H or OH. Bridge positions count the residues as written; N and C are the ends. Square brackets hold non-standard residues; d marks the D form. Peptide text beside a SMILES is read from it. * marks the point of attachment. pTerphenylCO(4''-OnC5H11) = CCCCCOc1ccc(-c2ccc(-c3ccc(C(=O)*)cc3)cc2)cc1; Orn(4R-OH,5R-OH) = O=C([C@H](C[C@@H](O)[C@@H](O)N[*:3])N[*:1])[*:2]; hTyr(3S-OH,4S-OH) = N[C@H](C(=O)O)[C@H](O)[C@@H](O)c1ccc(O)cc1; Pro(3S-OH,4S-Me) = C[C@H]1CN[C@H](C(=O)O)[C@H]1O; Hyp = O=C(O)[C@@H]1C[C@@H](O)CN1

Legend:
Candida albicans [1] = assay: Antimicrobial activity against Candida albicans SC5314 by M27-A3 method in presence of 50% human serum; type: functional
Summary of the method: (§1)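 Broth microdilution per CLSI M27-A3 in RPMI 1640, done in triplicate on three separate days. Each strain was tested with and without 50% human serum. C. krusei ATCC 6258 and C. parapsilosis ATCC 22019 served as QC strains. Arithmetic means are reported, and geometric means were used for comparison.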

Candida albicans [2] = assay: Antimicrobial activity against Candida albicans 1002 by M27-A3 method in presence of 50% human serum; type: functional; summary of the method: as §1
Candida albicans [3] = assay: Antimicrobial activity against Candida albicans 3795 by M27-A3 method; type: functional
Summary of the method: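 Broth microdilution per CLSI M27-A3 in RPMI 1640, with and without 50% human serum, in triplicate. C. krusei ATCC 6258 and C. parapsilosis ATCC 22019 served as quality-control strains. MIC reported as arithmetic mean of three repetitions on separate days.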

Candida albicans [4] = assay: Antimicrobial activity against Candida albicans 2762 harboring FKS1 T1922C mutant gene and FKS1 hotspot1 F641S mutant gene by M27-A3 method; type: functional; summary of the method: as §1
Candida albicans [5] = assay: Antimicrobial activity against Candida albicans 205 harboring FKS1 T1933C mutant gene and FKS1 hotspot1 S645P mutant gene by M27-A3 method; type: functional; summary of the method: as §1
Candida albicans [6] = assay: Antimicrobial activity against Candida albicans 5415 harboring FKS1 T1933C mutant gene and FKS1 hotspot1 S645P mutant gene by M27-A3 method in presence of 50% human serum; type: functional; summary of the method: as §1
Candida albicans [7] = assay: Antimicrobial activity against Candida albicans 89 harboring FKS1 C1934A mutant gene and FKS1 hotspot1 S645Y mutant gene by M27-A3 method in presence of 50% human serum; type: functional; summary of the method: as §1
Candida albicans [8] = assay: Antimicrobial activity against Candida albicans 85 harboring FKS1 C1934T mutant gene and FKS1 hotspot1 S645F mutant gene by M27-A3 method; type: functional; summary of the method: as §1
Candida albicans [9] = assay: Antimicrobial activity against Candida albicans 85 harboring FKS1 C1934T mutant gene and FKS1 hotspot1 S645F mutant gene by M27-A3 method in presence of 50% human serum; type: functional; summary of the method: as §1
Candida albicans [10] = assay: Antimicrobial activity against Candida albicans 149 harboring FKS1 G1942T mutant gene and FKS1 hotspot1 D648Y mutant gene by M27-A3 method in presence of 50% human serum; type: functional; summary of the method: as §1
Candida albicans [11] = assay: Antimicrobial activity against Candida albicans 121 harboring FKS1 G4082A mutant gene and FKS1 hotspot2 R1361H mutant gene by M27-A3 method in presence of 50% human serum; type: functional; summary of the method: as §1
Candida albicans [12] = assay: Antimicrobial activity against Candida albicans A15 harboring FKS1 T1933Y mutant gene and FKS1 hotspot1 S645S/P mutant gene by M27-A3 method in presence of 50% human serum; type: functional; summary of the method: as §1
Candida albicans [13] = assay: Antimicrobial activity against Candida albicans A15-10 harboring FKS1 T1933C mutant gene and FKS1 hotspot1 S645P mutant gene by M27-A3 method; type: functional; summary of the method: as §1
[14] = Inhibition of Candida albicans 1002 1,3-beta-D-glucan synthase subunit FKS1p
Summary of the method: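 Product-entrapped glucan synthase from YPD-grown cells (37°C, early stationary phase) in a filtration polymerization assay with [3H]UDPG. Echinocandin serial dilutions were added, with 1% DMSO in controls for anidulafungin. Reactions were started with enzyme, run 60 min at 25°C and stopped on ice. IC50 came from a variable-slope sigmoidal fit, in triplicate.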

[15] = Inhibition of Candida albicans 205 1,3-beta-D-glucan synthase subunit FKS1p T1933C mutant
Summary of the method: (§2)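 Enzyme is product-entrapped 1,3-β-D-glucan synthase, enriched from membranes of each strain grown at 37°C with shaking in YPD broth to early stationary phase. Filtration polymerization assay uses [3H]UDPG, started by adding enzyme and run 60 min at 25°C. Echinocandins are added as serial dilutions, with 1% DMSO controls for anidulafungin. IC50 is from a variable-slope sigmoidal fit; values are triplicate arithmetic means.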

[16] = Inhibition of Candida albicans 5415 1,3-beta-D-glucan synthase subunit FKS1p T1933C mutant; summary of the method: as §2
[17] = Inhibition of Candida albicans 89 1,3-beta-D-glucan synthase subunit FKS1p C1934A mutant; summary of the method: as §2
[18] = Inhibition of Candida albicans 85 1,3-beta-D-glucan synthase subunit FKS1p C1934T mutant; summary of the method: as §2
[19] = Inhibition of Candida albicans 194 1,3-beta-D-glucan synthase subunit FKS1p C1934T/G4082R mutant; summary of the method: as §2
[20] = Inhibition of Candida albicans 90 1,3-beta-D-glucan synthase subunit FKS1p G4082R mutant; summary of the method: as §2
[21] = Inhibition of Candida albicans A15-10 1,3-beta-D-glucan synthase subunit FKS1p T1933C mutant; summary of the method: as §2
Candida albicans SC5314 = assay: Activity at Candida albicans SC5314 1,3-beta-D-glucan synthase subunit FKS1p
Summary of the method: (§3)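 Glucan synthase from cells grown at 37°C with vigorous shaking to early stationary phase in YPD. Membrane enzyme enriched by product entrapment. Serial echinocandin dilutions; ANF controls held 1% DMSO. Reaction started by adding enzyme, run 60 min at 25°C in a filtration polymerization assay, stopped on ice. IC50 from a variable-slope sigmoidal fit; means of three repetitions on separate days.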

Candida albicans [22] = assay: Activity at Candida albicans 36082 1,3-beta-D-glucan synthase subunit FKS1p; summary of the method: as §3
Candida albicans [23] = assay: Activity at Candida albicans 90028 1,3-beta-D-glucan synthase subunit FKS1p; summary of the method: as §3
Candida albicans [24] = assay: Activity at Candida albicans 3795 1,3-beta-D-glucan synthase subunit FKS1p; summary of the method: as §3
Candida albicans [25] = assay: Activity at Candida albicans 119 1,3-beta-D-glucan synthase subunit FKS1p T1921C mutant
Summary of the method: (§4)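 Product-entrapped 1,3-β-D-glucan synthase from cells grown in YPD at 37°C to early stationary phase. Wells held 50 mM HEPES pH 7.5, 10% glycerol, 1.5 mg/ml BSA, 25 mM KF, 1 mM EDTA, 25 μM GTP-γ-S, 1 μg enzyme and [3H]UDPG (0.015–2 mM). Reactions ran 60 min at 25°C. Vmax and Km came from Lineweaver-Burke plots, in triplicate.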

Candida albicans [26] = assay: Activity at Candida albicans 177 1,3-beta-D-glucan synthase subunit FKS1p T1922C mutant; summary of the method: as §4
Candida albicans [27] = assay: Activity at Candida albicans 205 1,3-beta-D-glucan synthase subunit FKS1p T1933C mutant; summary of the method: as §4
Candida albicans [28] = assay: Activity at Candida albicans 5415 1,3-beta-D-glucan synthase subunit FKS1p T1933C mutant; summary of the method: as §4
Candida albicans [29] = assay: Activity at Candida albicans 90 1,3-beta-D-glucan synthase subunit FKS1p G4082R mutant; summary of the method: as §4

CCCCCOc1ccc(-c2ccc(-c3ccc(C(=O)N[C@H]4C[C@@H](O)[C@@H](O)NC(=O)[C@@H]5[C@@H](O)[C@@H](C)CN5C(=O)[C@H]([C@@H](C)O)NC(=O)[C@H]([C@H](O)[C@@H](O)c5ccc(O)cc5)NC(=O)[C@@H]5C[C@@H](O)CN5C(=O)[C@H]([C@@H](C)O)NC4=O)cc3)cc2)cc1 [ANIDULAFUNGIN] ({pTerphenylCO(4''-OnC5H11)}-[Orn(4R-OH,5R-OH)]T[Hyp][hTyr(3S-OH,4S-OH)]T[Pro(3S-OH,4S-Me)]; lactam 1-C)
MIC (Candida albicans [1]): 0.5 µg/mL
MIC (Candida albicans [2]): 0.44 µg/mL
MIC (Candida albicans [3]): 0.06 µg/mL (≈ 0.0526 µM)
MIC (Candida albicans [4]): 1 µg/mL (≈ 0.877 µM)
MIC (Candida albicans [5]): 1.33 µg/mL (≈ 1.17 µM)
MIC (Candida albicans [6]): 8 µg/mL
MIC (Candida albicans [7]): 8 µg/mL
MIC (Candida albicans [8]): 2 µg/mL (≈ 1.75 µM)
MIC (Candida albicans [9]): 8 µg/mL
MIC (Candida albicans [10]): 4 µg/mL
MIC (Candida albicans [11]): 8 µg/mL
MIC (Candida albicans [12]): 2 µg/mL
MIC (Candida albicans [13]): 4 µg/mL (≈ 3.51 µM)
IC50 [14]: 0.00796 µg/mL (≈ 0.00698 µM)
Ki [14]: 0.00239 µg/mL (≈ 0.0021 µM)
IC50 [15]: 0.989 µg/mL (≈ 0.867 µM)
Ki [15]: 3.2231 µg/mL (≈ 2.83 µM)
IC50 [16]: 1.152 µg/mL (≈ 1.01 µM)
Ki [16]: 4.15411 µg/mL (≈ 3.64 µM)
IC50 [17]: 2.739 µg/mL (≈ 2.4 µM)
Ki [17]: 1.16337 µg/mL (≈ 1.02 µM)
IC50 [18]: 0.787 µg/mL (≈ 0.69 µM)
Ki [18]: 0.44593 µg/mL (≈ 0.391 µM)
IC50 [19]: 0.782 µg/mL (≈ 0.686 µM)
Ki [19]: 0.29924 µg/mL (≈ 0.262 µM)
IC50 [20]: 0.0406 µg/mL (≈ 0.0356 µM)
Ki [20]: 0.0485 µg/mL (≈ 0.0425 µM)
IC50 [21]: 0.901 µg/mL (≈ 0.79 µM)
Ki [21]: 2.5637 µg/mL (≈ 2.25 µM)
Km (Candida albicans SC5314): 125 µM
Vmax (Candida albicans SC5314): 6.72 nmol/min
Km (Candida albicans [22]): 89 µM
Vmax (Candida albicans [22]): 5.87 nmol/min
Km (Candida albicans [23]): 67 µM
Vmax (Candida albicans [23]): 4.71 nmol/min
Km (Candida albicans [24]): 88 µM
Vmax (Candida albicans [24]): 6.63 nmol/min
Km (Candida albicans [25]): 54 µM
Vmax (Candida albicans [25]): 2.54 nmol/min
Km (Candida albicans [26]): 50 µM
Vmax (Candida albicans [26]): 4.4 nmol/min
Km (Candida albicans [27]): 116 µM
Vmax (Candida albicans [27]): 5.54 nmol/min
Km (Candida albicans [28]): 98 µM
Vmax (Candida albicans [28]): 3.12 nmol/min
Km (Candida albicans [29]): 31 µM
Vmax (Candida albicans [29]): 2.36 nmol/min
